According to ChEMBL document CHEMBL3351534, “Design, synthesis and antimycobacterial evaluation of 1-(4-(2-substitutedthiazol-4-yl)phenethyl)-4-(3-(4-substitutedpiperazin-1-yl)alkyl)piperazine hybrid analogues” (Eur J Med Chem, 2014):
≈ marks a conversion by molar mass, not a printed value.

Tests used:
[1] = system: Mycobacterium tuberculosis; assay: Antimycobacterial activity against Mycobacterium tuberculosis H37Rv after 5 days by MABA method; assay type: functional; details: 120 h
Summary of the method: (§1)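 MABA in 96-well plates against M. tuberculosis H37Rv. Compounds serially diluted 1:2 across columns, inoculum added, with medium-only and 3–5% DMSO solvent controls. Incubated 37 °C for 5 days. A 1:1 mix of 10× Alamar Blue and 10% Tween 80 was added and plates were reincubated 24 h at 37 °C. Blue read as no growth, pink as growth. MIC read from colour.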

[2] = Toxicity against mouse RAW264.7 cells assessed as inhibition of cell viability at 50 ug/mL after 72 hrs by MTT assay; assay type: cell-based; details: read-out: INH
Summary of the method: (§2)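 RAW 264.7 cells were exposed to compounds for 72 h. Viability was then scored by the cells' conversion of MTT into a formazan product, using a non-radioactive cell proliferation kit. Results were expressed as percentage growth inhibition at a single high concentration and as an approximate IC50.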

[3] = Toxicity against mouse RAW264.7 cells assessed as inhibition of cell viability after 72 hrs by MTT assay; assay type: cell-based; summary of the method: as §2
[4] = Selectivity index, ratio of IC50 for mouse RAW264.7 cells to MIC for Mycobacterium tuberculosis H37Rv; assay type: toxicity; details: read-out: Selectivity Index
Summary of the method: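 SI = IC50/MIC. IC50 comes from an MTT assay on RAW 264.7 cells, with viability read as conversion of MTT to formazan after 72 h exposure and % inhibition recorded at 50 µg/mL. MIC comes from the M. tuberculosis H37Rv MABA (5 days at 37 °C, Alamar Blue colour read-out).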

[5] = system: Mycobacterium tuberculosis; assay: Antimycobacterial activity against Mycobacterium tuberculosis H37Rv assessed as inhibition of microbial growth at 3.125 ug/mL after 5 days by MABA method; assay type: functional; details: 120 h; summary of the method: as §1
[6] = system: Mycobacterium tuberculosis; assay: Antimycobacterial activity against Mycobacterium tuberculosis H37Rv assessed as inhibition of microbial growth at 6.25 ug/mL after 5 days by MABA method; assay type: functional; details: 120 h; summary of the method: as §1
[7] = system: Mycobacterium tuberculosis; assay: Antimycobacterial activity against Mycobacterium tuberculosis H37Rv assessed as inhibition of microbial growth at 1.56 ug/mL after 5 days by MABA method; assay type: functional; details: 120 h; summary of the method: as §1

Structure (SMILES)	MIC [1]	cytotoxicity at 72 h, 50 ug/mL [2]	IC50 at 72 h [3]	selectivity ratio [4]	further results
CNc1nc(-c2ccc(CCN3CCN(CCCN4CCN(c5ccccn5)CC4)CC3)cc2)cs1	12.5 µg/mL (≈ 24.7 µM)	–	–	–	–
CNc1nc(-c2ccc(CCN3CCN(CCCN4CCN(c5ccccc5Cl)CC4)CC3)cc2)cs1	12.5 µg/mL (≈ 23.2 µM)	–	–	–	–
CNc1nc(-c2ccc(CCN3CCN(CCCCN4CCN(c5ccc([N+](=O)[O-])cc5)CC4)CC3)cc2)cs1	50 µg/mL (≈ 88.7 µM)	–	–	–	–
Nc1nc(-c2ccc(CCN3CCN(CCCCN4CCN(c5ccccc5Cl)CC4)CC3)cc2)cs1	50 µg/mL (≈ 92.7 µM)	–	–	–	–
Nc1nc(-c2ccc(CCN3CCN(CCCN4CCN(c5ccccc5)CC4)CC3)cc2)cs1	3.12 µg/mL (≈ 6.37 µM)	35.6%	> 50 µg/mL	> 15	inhibition at 3.125 µg/mL [5]: 99%
Nc1nc(-c2ccc(CCN3CCN(CCCCCN4CCN(c5ccc([N+](=O)[O-])cc5)CC4)CC3)cc2)cs1	6.25 µg/mL (≈ 11.1 µM)	44.6%	> 50 µg/mL	> 7	inhibition at 6.25 µg/mL [6]: 99%
Cc1nc(-c2ccc(CCN3CCN(CCCN4CCN(C(c5ccccc5)c5ccccc5)CC4)CC3)cc2)cs1	6.25 µg/mL (≈ 10.8 µM)	42.8%	> 50 µg/mL	> 7	inhibition at 6.25 µg/mL [6]: 99%
Nc1nc(-c2ccc(CCN3CCN(CCCCN4CCN(c5ccc([N+](=O)[O-])cc5)CC4)CC3)cc2)cs1	12.5 µg/mL (≈ 22.7 µM)	–	–	–	–
NNC(=O)c1ccncc1 [ISONIAZID]	0.05 µg/mL (≈ 0.365 µM)	–	–	–	–
Nc1nc(-c2ccc(CCN3CCN(CCCCN4CCN(C(c5ccccc5)c5ccccc5)CC4)CC3)cc2)cs1	3.12 µg/mL (≈ 5.25 µM)	46.4%	> 50 µg/mL	> 15	inhibition at 3.125 µg/mL [5]: 99%
Cc1nc(-c2ccc(CCN3CCN(CCCN4CCN(c5ccccn5)CC4)CC3)cc2)cs1	50 µg/mL (≈ 102 µM)	–	–	–	–
Nc1nc(-c2ccc(CCN3CCN(CCCN4CCN(c5ccccc5Cl)CC4)CC3)cc2)cs1	50 µg/mL (≈ 95.2 µM)	–	–	–	–
CNc1nc(-c2ccc(CCN3CCN(CCCCN4CCN(c5ccccc5Cl)CC4)CC3)cc2)cs1	3.12 µg/mL (≈ 5.65 µM)	40.4%	> 50 µg/mL	> 15	inhibition at 3.125 µg/mL [5]: 99%
Nc1nc(-c2ccc(CCN3CCN(CCCCN4CCN(c5ccccn5)CC4)CC3)cc2)cs1	12.5 µg/mL (≈ 24.7 µM)	–	–	–	–
Nc1nc(-c2ccc(CCN3CCN(CCCN4CCN(c5ccc([N+](=O)[O-])cc5)CC4)CC3)cc2)cs1	6.25 µg/mL (≈ 11.7 µM)	36.5%	> 50 µg/mL	> 7	inhibition at 6.25 µg/mL [6]: 99%
Nc1nc(-c2ccc(CCN3CCN(CCCN4CCN(C(c5ccccc5)c5ccccc5)CC4)CC3)cc2)cs1	3.12 µg/mL (≈ 5.38 µM)	38.4%	> 50 µg/mL	> 15	inhibition at 3.125 µg/mL [5]: 99%
CNc1nc(-c2ccc(CCN3CCN(CCCCN4CCN(C(c5ccccc5)c5ccccc5)CC4)CC3)cc2)cs1	50 µg/mL (≈ 82.1 µM)	–	–	–	–
CO[C@H]1/C=C/O[C@@]2(C)Oc3c(C)c(O)c4c(O)c(c(/C=N/N5CCN(C)CC5)c(O)c4c3C2=O)NC(=O)/C(C)=C\C=C\[C@H](C)[C@H](O)[C@@H](C)[C@@H](O)[C@@H](C)[C@H](OC(C)=O)[C@@H]1C [RIFAMPIN]	0.1 µg/mL (≈ 0.122 µM)	–	–	–	–
Nc1nc(-c2ccc(CCN3CCN(CCCN4CCN(c5ccccn5)CC4)CC3)cc2)cs1	3.12 µg/mL (≈ 6.36 µM)	38.1%	> 50 µg/mL	> 15	inhibition at 3.125 µg/mL [5]: 99%
Nc1nc(-c2ccc(CCN3CCN(CCCCN4CCN(c5ccccc5)CC4)CC3)cc2)cs1	25 µg/mL (≈ 49.5 µM)	–	–	–	–
Cc1nc(-c2ccc(CCN3CCN(CCCN4CCN(c5ccccc5)CC4)CC3)cc2)cs1	25 µg/mL (≈ 51 µM)	–	–	–	–
CNc1nc(-c2ccc(CCN3CCN(CCCN4CCN(C(c5ccccc5)c5ccccc5)CC4)CC3)cc2)cs1	1.56 µg/mL (≈ 2.62 µM)	31.8%	> 50 µg/mL	> 30	inhibition at 1.56 µg/mL [7]: 99%
CNc1nc(-c2ccc(CCN3CCN(CCCCN4CCN(c5ccccn5)CC4)CC3)cc2)cs1	25 µg/mL (≈ 48.1 µM)	–	–	–	–
CNc1nc(-c2ccc(CCN3CCN(CCCN4CCN(c5ccc([N+](=O)[O-])cc5)CC4)CC3)cc2)cs1	12.5 µg/mL (≈ 22.7 µM)	–	–	–	–
CNc1nc(-c2ccc(CCN3CCN(CCCCN4CCN(c5ccccc5)CC4)CC3)cc2)cs1	12.5 µg/mL (≈ 24.1 µM)	–	–	–	–
Cc1nc(-c2ccc(CCN3CCN(CCCN4CCN(c5ccccc5Cl)CC4)CC3)cc2)cs1	50 µg/mL (≈ 95.4 µM)	–	–	–	–
CNc1nc(-c2ccc(CCN3CCN(CCCN4CCN(c5ccccc5)CC4)CC3)cc2)cs1	50 µg/mL (≈ 99.1 µM)	–	–	–	–
Cc1nc(-c2ccc(CCN3CCN(CCCN4CCN(c5ccc([N+](=O)[O-])cc5)CC4)CC3)cc2)cs1	50 µg/mL (≈ 93.5 µM)	–	–	–	–
